Screening data (PubChem)
CHO-K1 Ca antag: nonselective inhibitor or artifact in parental CHO-K1 cells. hit rate 0.6% among 360,000. AID 602250. ATP-induced calcium, Fluo-8 fluorescence. inhibition, % at 3 µM;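 active = inhibition above a per-plate cutoff, the plate's mean sample inhibition plus 3 SD, cut at about 24% in these data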;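 note: 0% = DMSO plus EC80 ATP and 100% = DMSO alone without ATP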
M1 ag parental: nonselective activator or artifact in parental CHO-K1 cells; Fluo-8 calcium fluorescence; scaled to maximal ATP response, vehicle zero; activation, % at 3 µM; hit rate 0.48% among 360,000; AID 602248; in the data active = activation above about 15%;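 note: untransfected CHO-K1 host cells lacking M1 receptor as counterscreen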
OX1R antag-1: antagonists of human orexin 1 receptor | CHO/OX1R cells, Fluo-8 calcium fluorescence, orexin A | inhibition, % at 5 µM | hit rate 0.43% among 330,000 | AID 434989;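 active = inhibition above its plate's threshold, mean inhibition of all tested compounds on the plate plus 3 SD, cut at about 37% in these data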;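 note: 0% = orexin A challenge wells and 100% = SB-334867-A antagonist wells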
Target sequence (O43613 whole entry, looked up): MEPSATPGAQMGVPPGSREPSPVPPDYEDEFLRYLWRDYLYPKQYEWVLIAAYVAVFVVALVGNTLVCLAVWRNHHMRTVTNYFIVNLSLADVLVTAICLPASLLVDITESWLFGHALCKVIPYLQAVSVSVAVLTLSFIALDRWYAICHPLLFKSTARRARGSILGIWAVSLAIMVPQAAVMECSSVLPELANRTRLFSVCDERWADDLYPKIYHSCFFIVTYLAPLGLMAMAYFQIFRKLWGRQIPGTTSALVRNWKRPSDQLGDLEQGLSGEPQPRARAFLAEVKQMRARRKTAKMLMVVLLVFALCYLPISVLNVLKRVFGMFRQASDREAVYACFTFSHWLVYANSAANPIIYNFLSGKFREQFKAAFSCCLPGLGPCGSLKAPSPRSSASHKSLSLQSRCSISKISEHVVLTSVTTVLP
CHO-K1 Ca PAM: counter-screen for M1 PAMs: effect in parental CHO-K1 cells; activation, % at 3 µM; hit rate 0.02% among 360,000; ATP EC20, Fluo-8 calcium fluorescence; 0% at ATP EC20, 100% at ATP max;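 active = activation above the run cutoff, the mean activation of all test compounds plus 3 SD, cut at about 40% in these data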;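 note: peak over basal fluorescence ratio in a 140 s read after ATP addition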
OX1R antag-2: blocks the human orexin 1 receptor; OX1R-expressing cells, FRET antagonist read-out; inhibition, % at 6.6 µM; hit rate 1.8% among 330,000; in the data active = inhibition mostly above about 38%, no sharp cut-off; inactive = mostly below about 40%;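 note: 0% = agonist challenge alone and 100% = reference antagonist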
CHO parental Ca: counter-screen: ATP calcium response change in parental CHO cells. parental CHO-K1, ATP-induced calcium, Fluo-8 fluorescence. inhibition, % at 5.6 µM. hit rate 0.63% among 330,000;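 active = inhibition above that plate's mean sample inhibition plus 3 SD, cut at about 26% in these data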;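 note: 0% = ATP-challenged DMSO wells and 100% = DMSO wells without ATP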
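Assay system: parental CHO cells; Read-out basis: percent inhibition of ATP-evoked calcium rise, normalized to controls; Benchmarks: ATP and no-ATP DMSO wells; Compound dosing: single nominal dose of 5.6 µM per compound; Signal: Fluo-8 calcium dye fluorescence; Also added: ATP as calcium-mobilizing challenge; Repeats: singlicate.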
An asterisk follows results filed as active; x = no result given. Sampled rows, rich in hits. Any-hit rate of the full collection: about 2.9%.

SMILES | CHO-K1 Ca antag | M1 ag parental | OX1R antag-1 | CHO-K1 Ca PAM | OX1R antag-2 | CHO parental Ca
COc1ccc([C@H]2/C=C\CN(S(=O)(=O)c3cccc4cccnc34)[C@@H](C)C(=O)N2Cc2ccc(F)cc2)cc1 | -7 | 0 | 17 | -4 | 70* | -10
COc1ccc(N2CCN(C(=O)CCC(=O)NNc3nc4ccccc4c4nc(C)nn34)CC2)cc1 | -5 | 1 | -19 | -5 | 16 | -17
CC1=C(C(=O)OCC2CCCO2)C(c2ccsc2)C2=C(CCCC2=O)N1 (stereo not drawn) | -18 | 1 | -28 | -7 | 4 | -14
O=C(CS(=O)(=O)Cc1ccccc1)N1CCN(c2ccccc2F)CC1 | -4 | 3 | -11 | -16 | 6 | -17
CCC(C)(C)c1ccc(OCCCC[n+]2cccc(C)c2C)c(C(C)(C)CC)c1 | 13 | 25* | 52* | 11 | 9 | 40*
CN1Cc2sc(NC(=S)NC(=O)c3ccccc3)c(C#N)c2CC1(C)C | x | x | 40* | x | 25 | 34*
O=C(CSc1n[nH]c(=O)n1C1CC1)Nc1ccc(Cl)cc1Cl | -27 | 3 | -13 | 14 | -2 | 1
CN(C)CCNC(=O)c1cccc(S(=O)(=O)Nc2ccccc2F)c1 | 17 | 0 | 2 | -15 | 9 | 4
CC1(C)Cc2c(sc(NC(=O)c3ccc(C(=O)c4ccccc4)cc3)c2C(N)=O)C(C)(C)N1 | 8 | 8 | 28 | -8 | 3 | 29*
CC(CNC(=O)c1ccc(C#N)cc1)NC(=O)c1ccc(C#N)cc1 (stereo not drawn) | 12 | 0 | x | -4 | x | x
COc1ccc([C@@H]2C[C@H]3[C@@H](CN2S(=O)(=O)c2ccccc2)C(=O)C[C@@H](c2ccc(OC)cc2)N3S(=O)(=O)c2ccccc2)cc1 | 28* | 0 | x | -7 | x | x
O=C(CN1C(=O)NC2(CCOc3ccccc32)C1=O)NCCc1ccc(F)cc1 (stereo not drawn) | -10 | 0 | -11 | 12 | 4 | -5
O=C(OCC#CCSc1nnc(-c2cccc3ccccc23)o1)c1cccs1 | 4 | 1 | 3 | -4 | 56* | -11
COC(CNC(=O)c1ccc2nc3ccccc3c(=O)n2c1)OC | -7 | 1 | -14 | 9 | 38* | -9
Cc1ccc(C2CC2c2n[nH]c(=S)n2-c2cccc(C)c2)cc1 (stereo not drawn) | 7 | -1 | -27 | 9 | 20 | -15
Cc1ccc(NC(=S)Nc2ccc(F)cc2)c(C)c1 | 13 | 0 | -11 | -12 | 3 | -9
COc1c(O)cc2c(c1O)[C@@H]1O[C@H](CO)[C@@H](O)[C@H](O)[C@H]1OC2=O | -6 | 1 | -15 | -7 | 10 | -1
O=C(c1ccc(Cl)cc1)N1CCN(c2cc(=O)[nH]nc2-c2ccccc2)CC1 | 28* | 0 | -29 | -17 | 18 | 8
Cc1cc(NC(=O)c2ccc3nccnc3c2)ccc1Br | -5 | 7 | 12 | 4 | 48* | -3
Cc1nc(SCc2nc3ccccc3[nH]2)c2oc3cc([N+](=O)[O-])ccc3c2n1 | -14 | 0 | -20 | 13 | 22 | -24
Cc1ccc2c(c1)COc1c3ccc(C(=O)NCCO)cc3nn1-2 | -11 | 0 | -13 | 10 | 61* | 1
O=C(c1ccccc1)c1cc[n+]([O-])cc1 | -1 | 1 | -14 | 9 | 42* | -3
O=C(Nc1cc([N+](=O)[O-])ccc1C(=O)NCCN1CCOCC1)c1ccccc1 | 3 | 0 | -6 | -11 | 75* | -10
O=C1/C(=C\c2ccc(O)cc2)SC(=S)N1c1cccnc1 | 7 | 17* | 23 | 11 | 12 | 58*
COc1cccc(CNC(=O)CN2C(=O)CSc3ccc(S(=O)(=O)N4CCOCC4)cc32)c1 | -8 | 0 | -27 | 13 | 37* | -29
SMILES | CHO-K1 Ca antag | M1 ag parental | OX1R antag-1 | CHO-K1 Ca PAM | OX1R antag-2 | CHO parental Ca
CCN(CC(=O)Nc1ccccc1OC)C(=O)c1ccc(NC(=O)c2cccs2)cc1 | -16 | 5 | 0 | 5 | 6 | -16
COc1cccc(CNC(=O)c2cc3oc4ccccc4c3n2C)c1OC | 11 | 0 | -18 | -3 | 33 | -19
CCCOc1ccc(F)cc1-c1cc(C(=O)NC(C)C)[nH]n1 | 14 | 0 | x | 13 | x | x
Cc1ccc(Cl)c2c1=NC(=O)C=2c1[nH]c(=S)[nH]c1O | 5 | 17* | -20 | 12 | 39 | -12
CCCS(=O)(=O)NC(=O)C1(C)CCN1C(=O)Cc1ccc(Cl)cc1Cl (stereo not drawn) | -1 | 0 | x | 7 | x | x
O=S(=O)(Nc1ccc(Nc2ccccc2)cc1)c1ccc(F)cc1 | 24* | -1 | -8 | -26 | 5 | 3
COc1cc(NC(=O)c2cc3c(C)nc4ccccc4c3o2)cc(OC)c1OC | 14 | 4 | -39 | -4 | 8 | -13
O=c1c(Cl)c(Cl)cnn1Cc1nnc(-c2ccccc2Br)o1 | 95* | 71* | x | -7 | x | x
COc1cccc(/C=N/NC(=O)CSc2nnc(C)n2-c2ccccc2)c1O | 1 | 0 | -16 | 16 | 23 | -13
O=C(NCCc1c[nH]c2ccccc12)C1CCC(Cn2c(=S)[nH]c3ccccc3c2=O)CC1 (stereo not drawn) | 7 | 3 | -16 | 13 | 0 | -17
COc1ccc(-n2cc(CN(C)C(C)c3ccncn3)c(-c3cccc(F)c3)n2)cc1 (stereo not drawn) | -15 | 2 | -30 | 5 | 2 | -19
COc1ccc2c3c(cccc13)C(=O)CC2 | 19 | 30* | x | -12 | x | x
Nc1c(C(=O)c2ccccc2)oc2ccc(Br)cc12 | 3 | 0 | 24 | -2 | 59* | -32
O=[N+]([O-])c1ccc(NC(=S)NCCc2ccc(Cl)cc2)cc1 | 14 | 8 | 64* | 12 | 71* | 69*
COc1ccc(-n2c(=O)[nH]c3cc(C(=O)NCCc4ccc(Cl)cc4)ccc3c2=O)cc1OC | -11 | 1 | -2 | 11 | 22 | -3
Cc1c(CCOC(=O)c2cc([N+](=O)[O-])cc([N+](=O)[O-])c2)sc[n+]1CC(=O)c1ccccc1 | -14 | 0 | -16 | 10 | 26 | -23
COCCCN1C(=O)c2ccc(C(=O)NCc3ccco3)cc2C1=O | 0 | 1 | -17 | 15 | 42* | -15
COc1ccc2[nH]c3c(c2c1)CCN1C(=O)C(CC(=O)NC/C=C(\C)CCC=C(C)C)C[C@H](C(=O)N2CCCCC2)[C@@]31C (stereo partly drawn) | x | x | 51* | x | 14 | -42
O=C(/C=C/NNC(=O)c1ccccc1O)c1ccccc1 | -13 | 4 | -30 | 26 | 20 | -15
CCc1cc2c(N3CCN(c4ccccc4)CC3)ncnc2s1 | 6 | 6 | 58* | 5 | 31 | 60*
Cc1cccc(-c2ocnc2C(=O)Nc2ncc(C)s2)c1 | -15 | 0 | x | 13 | x | x
O=C(NNC(=O)c1cccc([N+](=O)[O-])c1)c1ccncc1 | -3 | 0 | -5 | 3 | 46* | -6
